High-throughput results (PubChem BioAssay)
SIAE inh: human SIAE inhibitors, primary screen, biochemical, fluorescence polarization, FP-Rh probe, 1536-well HTS; SIAE FP-Rh probe binding; actives 0.69% (n = 370,000); inhibition, % at 9.66 µM; AID 1053197, 2014;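 active = inhibition above a cutoff: mean of compounds within the control limits plus 3 SD of those, cut at about 17% in these data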;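 also: 0% = plate median of compound wells and 100% = probe without SIAE protein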
mABHD4 FP: ABHD4 inhibitors, primary screen, biochemical, fluorescence polarization, mouse | purified mABHD4, FP-Rh probe fluorescence polarization | AID 720543, 2013 | (Lyso)-N-acylphosphatidylethanolamine lipase (Mus musculus), Q8VD66 | actives 0.54% (n = 370,000) | inhibition, % at 8.92 µM;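 active = inhibition exceeding the mean over every tested compound plus 3 SD, cut at about 30% in these data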;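 also: 0% = plate median of compound wells and 100% = S159A mutant with DMSO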
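Test system: mABHD4 protein | Buffer or medium: HEPES pH 7.0 buffer, 150 mM NaCl, 0.01% Pluronic F-127 | Probe or stimulus: FP-Rh fluorescent activity-based probe, added after compound pre-incubation | Timing: Pre-incubation 45 min, probe exposure 60 min, at 25 °C | Technique: Fluorescence polarization, excitation 525 nm, emission 598 nm, BODIPY TMR filters | Repeats: Single well per compound (singlicate)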
TCR CD3 inh: inhibitors of human TCR-CD3 interaction, primary screen, biochemical, fluorescence, TAMRA-labeled TCR probe; actives 0.37% (n = 360,000); inhibition, % at 9.4 µM; T-cell receptor (TCR); in the data active = inhibition above about 19%;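 also: recombinant mutant TCR 2C K166C tagged with TAMRA read by polarization; 0% = receptor in buffer alone and 100% = receptor with positive control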
rCAG binder: binders of r(CAG) RNA repeats, primary screen, biochemical, fluorescence; inhibition, % at 3 µM; r(CAG) RNA repeat, TO-PRO-1 dye displacement fluorescence; actives 1.3% (n = 370,000); AID 651821, 2012;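 active = inhibition above the plate cutoff, the mean of all test compounds on that plate plus 3 SD, cut at about 35% in these data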;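 also: 0% = DMSO alone and 100% = 100 µM mitoxantrone as full dye displacement; higher means more dye released from RNA so lower well fluorescence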
PRMT1 FP inh: PRMT1 methyltransferase inhibitors, primary screen, biochemical, fluorescence polarization. Protein arginine N-methyltransferase 1 (Homo sapiens), Q99873. recombinant PRMT1, activity-based probe fluorescence polarization. inhibition, % at 2.79 µM. actives 1.3% (n = 370,000);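 active = inhibition above about 21% made by adding two undisclosed values, limit read from the data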
Target sequence (Q99873 whole entry, looked up): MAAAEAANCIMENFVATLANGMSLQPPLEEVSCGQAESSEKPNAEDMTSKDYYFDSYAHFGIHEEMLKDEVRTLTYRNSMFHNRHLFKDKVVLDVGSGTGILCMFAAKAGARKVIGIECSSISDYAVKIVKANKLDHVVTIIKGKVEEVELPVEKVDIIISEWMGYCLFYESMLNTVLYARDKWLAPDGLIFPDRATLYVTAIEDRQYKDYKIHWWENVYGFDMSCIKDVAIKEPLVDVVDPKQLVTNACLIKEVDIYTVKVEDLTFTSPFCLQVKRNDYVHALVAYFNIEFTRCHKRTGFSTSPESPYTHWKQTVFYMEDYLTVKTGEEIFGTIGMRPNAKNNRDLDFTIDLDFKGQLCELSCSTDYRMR
SIAE inh conf: human SIAE inhibitors, retest, confirmation, biochemical, fluorescence polarization, FP-Rh probe, triplicate; shares compounds with SIAE inh; inhibition, % at 9.66 µM; AID 1117263, 2014; SIAE FP-Rh activity-based probe; actives 13% (n = 2,300);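 active = mean inhibition of the replicates above the hit cutoff set in the primary screen, cut at about 17% in these data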;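 also: 0% = SIAE with DMSO and probe and 100% = probe without SIAE; inhibitors lower polarization as more probe stays unbound to SIAE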
The depositor's hits bear a star. Only some compounds are listed: those with a hit (about 3.3% of all), similar ones and a draw of the others.

N#C/C(=C\Nc1ccccc1O)c1nc2ccccc2o1 was read as SIAE inh 17.8*, mABHD4 FP 17.6, TCR CD3 inh 4.5, rCAG binder 24.2, PRMT1 FP inh -1.8 and SIAE inh conf -10.2.
`CCN1C[C@@H]2[C@@H]3C(=O)N(C)C(=O)[C@@H]3[C@](Cc3ccccc3)(C1=O)N2C(=O)c1ccc(C(C)(C)C)cc1` gave SIAE inh 21.1*, mABHD4 FP 0.5, TCR CD3 inh 5.1, rCAG binder -9.6, PRMT1 FP inh 1.5 and SIAE inh conf 0.5.
`COC(=O)C1CCCCN1C(=O)c1ccc2oc(C(C)C)nc2c1` (stereo unspecified) gave SIAE inh 17.1*, mABHD4 FP 3.1, TCR CD3 inh 0.2, rCAG binder -7.3, PRMT1 FP inh 0.7 and SIAE inh conf 6.0.
Screening CC#CCCCC(=O)Nc1ccccc1C(=O)O returned SIAE inh 18.7*, mABHD4 FP -2.0, TCR CD3 inh 7.0, rCAG binder 6.6, PRMT1 FP inh -1.8 and SIAE inh conf 3.0.
Screening CCCCCCCCN1C(=O)[C@@H](CC(=O)NCc2cccs2)C[C@@]2(C(=O)OC)C1=C[C@H](C(C)C)O[C@@H]2C1CC1 returned SIAE inh 3.0, mABHD4 FP -8.0, rCAG binder 9.5 and PRMT1 FP inh 0.9.
`CCN(CC)C(=O)CSc1nc2c(sc(=S)n2-c2ccccc2)c(=O)n1-c1ccccc1OC` gave SIAE inh 5.3, mABHD4 FP -6.3, TCR CD3 inh 2.2, rCAG binder -0.7 and PRMT1 FP inh -1.2.
`Cc1cc(-c2nnn(CCCOC(C)(C)C)c2C)ccc1-c1cn(CCCOC(C)(C)C)nn1` gave SIAE inh 1.4, mABHD4 FP -0.3, TCR CD3 inh 13.4, rCAG binder 0.9 and PRMT1 FP inh 1.5.
Oc1ccc(/C=N/Nc2ncnc3nc[nH]c23)cc1 was read as SIAE inh 18.2*, mABHD4 FP 1.9, TCR CD3 inh 3.4, rCAG binder 0.5, PRMT1 FP inh -1.4 and SIAE inh conf -2.4.
COc1cccc(N2CCN(C(=O)COc3cc(=O)n(C)c4ccccc34)CC2)c1 was read as SIAE inh -3.9, mABHD4 FP -5.8, rCAG binder -1.6 and PRMT1 FP inh 0.5.
`CCC(COC)Oc1cc(NCc2ccccc2)c2ncn(C(C)C)c2c1` (stereo unspecified) gave SIAE inh 5.2, mABHD4 FP 23.8, TCR CD3 inh 5.2, rCAG binder 0.5 and PRMT1 FP inh 1.8.
COc1ccc(NC(=O)CSc2nnc(Cn3cnc4ccccc43)o2)cc1 was read as SIAE inh 18.0*, mABHD4 FP -2.4, TCR CD3 inh -3.9, rCAG binder -1.3, PRMT1 FP inh -1.1 and SIAE inh conf 0.1.
O=C(NCC(c1ccco1)N1CCc2ccccc21)c1ccccc1 (stereo unspecified) was read as SIAE inh 23.3*, mABHD4 FP 1.6, TCR CD3 inh -4.5, rCAG binder 0.2, PRMT1 FP inh 1.6 and SIAE inh conf 2.7.
Screening Cc1cc(C)nc(SCC(=O)Nc2ncc3c(n2)CCCC3=O)n1 returned SIAE inh 47.2*, mABHD4 FP 5.0, TCR CD3 inh 2.3, rCAG binder 0.8, PRMT1 FP inh -0.6 and SIAE inh conf -4.9.
For Cc1[nH]c2ccccc2c1/C=N/Nc1nc(N2CCCCC2)nc(N2CCCCC2)n1 the results were SIAE inh 17.9*, mABHD4 FP 20.8, TCR CD3 inh 1.0, rCAG binder -1.7, PRMT1 FP inh -0.9 and SIAE inh conf 6.5.
For COc1ccc(CN(Cc2ccc(C(=O)O)cc2)C(=S)Nc2ccccc2Cl)cc1OC the results were SIAE inh -5.0, mABHD4 FP -4.5, TCR CD3 inh -0.7, rCAG binder 15.4 and PRMT1 FP inh 1.9.
COc1ccc(CCNC2=C(Cl)C(=O)N(CCc3ccccc3)C2=O)cc1OC was read as SIAE inh 8.4, mABHD4 FP -4.9, TCR CD3 inh -1.4, rCAG binder 5.8 and PRMT1 FP inh 1.9.
For Nn1c(SCC(=O)NC2CCCCC2)nnc1-c1cc(-c2ccc(F)cc2)n[nH]1 the results were SIAE inh -2.0, mABHD4 FP 3.2, rCAG binder 2.3 and PRMT1 FP inh 0.9.
`CC(C)CN1C(=O)[C@]2(CC(=O)N(C)C2c2ccccc2)c2cc(-n3cc(CCc4ccccc4)nn3)ccc21` (stereo partly specified) gave SIAE inh 9.4, mABHD4 FP 0.0, rCAG binder -0.7 and PRMT1 FP inh -1.5.
CC(C)(C)c1c(Cl)c(O)c(-c2ccccc2)c(=O)n1-c1ccccc1 was read as SIAE inh 19.5*, mABHD4 FP -3.0, TCR CD3 inh -0.3, rCAG binder 6.1, PRMT1 FP inh 9.9 and SIAE inh conf 0.0.
Screening O=[N+]([O-])c1ccc(OCCCN2CCC(C(O)(c3ccccc3)c3ccccc3)CC2)c(Cl)c1 returned SIAE inh 0.0, mABHD4 FP 5.2, rCAG binder 1.8 and PRMT1 FP inh -4.3.
CCC/C(=N/NC(=O)c1ccccc1Cl)c1ccccc1 was read as SIAE inh 17.4*, mABHD4 FP 1.1, TCR CD3 inh 3.3, rCAG binder 0.2, PRMT1 FP inh -6.7 and SIAE inh conf 0.0.
S=C(NCCCn1ccnc1)Nc1cccc(Cl)c1 was read as SIAE inh 20.5*, mABHD4 FP -1.1, TCR CD3 inh 7.2, rCAG binder -1.2, PRMT1 FP inh -2.6 and SIAE inh conf -0.2.
`CC1=C2NC(N)=[N+](Cc3ccc4c(c3)OCO4)CC2n2c(=O)n(-c3ccccc3)c(=O)n2C1` (stereo unspecified) gave SIAE inh 4.3, mABHD4 FP 7.4, rCAG binder 19.4 and PRMT1 FP inh -0.1.
For CCCSc1nc(O)c(C2OC(=O)c3c2ccc(OC)c3OC)c(=O)n1C (stereo unspecified) the results were SIAE inh 2.0, mABHD4 FP 9.8, TCR CD3 inh 4.2, rCAG binder 9.8 and PRMT1 FP inh -1.4.
For O=C1CCC[C@H]2Cc3nc4cccc(Cl)c4cc3C[C@]23CCCN13 the results were SIAE inh -5.7, mABHD4 FP 2.8 and PRMT1 FP inh 3.3.
Screening Cc1ccc(OCc2nnc(SCC(=O)Nc3ccc(S(N)(=O)=O)cc3)n2-c2ccc(Cl)cc2)cc1 returned SIAE inh 12.1, mABHD4 FP 0.4, rCAG binder 10.8 and PRMT1 FP inh -7.5.
For COc1cc(NC(=O)[C@H]2O[C@@H](n3cnc4c(N)ncnc43)[C@H](O)[C@@H]2O)cc(OC)c1OC the results were SIAE inh 61.3*, mABHD4 FP 3.6, TCR CD3 inh 3.7, rCAG binder 1.6, PRMT1 FP inh -2.6 and SIAE inh conf 69.1*.
